Calls of active or inactive are those of the source. The calls are words filed in the database; no cut-off is given here.
Columns and labels:
[1] = molecular target: Katanin p60 ATPase-containing subunit A1 (Homo sapiens) (UniProt O75449); test: Induction of katanin p60 subunit-mediated JNK signaling pathway activation assessed as increase in c-Jun phosphorylation level at S63 residues in human NCI-H1975 cells at 300 nM after 6 to 12 hrs by immunoblot analysis; assay type: cell-based
Summary of the method: (§1)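 H1975 cells treated with 300 nM for 6 h and 12 h, lysed, and phospho-JNK and phospho-c-Jun detected by immunoblot with ECL. Three independent experiments.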

[2] = molecular target: Katanin p60 ATPase-containing subunit A1 (Homo sapiens) (UniProt O75449); test: Induction of katanin p60 subunit-mediated microtubule fragmentation in human NCI-H1975 cells assessed as alpha-tubulin level in polymer form at 300 nM after 1 hr by immunoblot analysis (reference value: 63%); assay type: cell-based
[3] = molecular target: Katanin p60 ATPase-containing subunit A1 (Homo sapiens) (UniProt O75449); test: Induction of katanin p60 subunit-mediated JNK signaling pathway activation in human NCI-H1975 cells assessed as increase in c-Jun phosphorylation at S63 residues at 300 nM after 9 hrs by phospho-kinase antibody array method; assay type: cell-based
Summary of the method: (§2)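 H1975 cells seeded overnight, exposed to 300 nM for 9 h; DMSO-treated cells as controls. Lysates rocked 30 min at 4 °C and spun at 14,000×g for 30 min. Equal BCA-quantified protein applied to a human phospho-kinase antibody array; spot density measured by densitometry.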

[4] = molecular target: Katanin p60 ATPase-containing subunit A1 (Homo sapiens) (UniProt O75449); test: Induction of katanin p60 subunit-mediated microtubule fragmentation in human NCI-H1975 cells at 300 nM after 12 hrs by DAPI staining based confocal laser microscopy; assay type: cell-based
Summary of the method: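 H1975 cells treated 12 h, fixed in 3.7% cold paraformaldehyde and permeabilized with 0.1% Triton X-100. Stained with anti-α-tubulin at 37 °C for 1 h, then FITC secondary (1:100) at 37 °C for 1 h. Mounted with DAPI and imaged by confocal microscopy.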

[5] = molecular target: Katanin p60 ATPase-containing subunit A1 (Homo sapiens) (UniProt O75449); test: Induction of katanin p60 subunit-mediated microtubule fragmentation in human NCI-H1975 cells assessed as alpha-tubulin level in soluble form at 300 nM after 12 hrs by gel filtration chromatography/immunoblot analysis; assay type: cell-based
Summary of the method: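 H1975 cells treated with 300 nM or vehicle for 12 h; soluble extracts made in IP lysis buffer. Run on a Toyopearl HW-65F gel filtration column equilibrated in IP lysis buffer, collecting 0.5 mL fractions. Fractions separated by 10% SDS–PAGE and α-tubulin detected by immunoblot.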

[6] = molecular target: Katanin p60 ATPase-containing subunit A1 (Homo sapiens) (UniProt O75449); test: Induction of katanin p60 subunit-mediated microtubule fragmentation in human NCI-H1975 cells assessed as alpha-tubulin level in soluble form at 300 nM after 1 hr by immunoblot analysis (reference value: 37%); assay type: cell-based
[7] = molecular target: Katanin p60 ATPase-containing subunit A1 (Homo sapiens) (UniProt O75449); test: Induction of katanin p60 subunit-mediated microtubule fragmentation in human NCI-H1975 cells assessed as alpha-tubulin level in polymer form at 600 nM after 1 hr by immunoblot analysis (reference value: 63%); assay type: cell-based
[8] = molecular target: Katanin p60 ATPase-containing subunit A1 (Homo sapiens) (UniProt O75449); test: Induction of katanin p60 subunit-mediated JNK signaling pathway activation assessed as increase in phosphorylation level at T183/Y185 residues in human NCI-H1975 cells at 300 nM after 6 to 12 hrs by immunoblot analysis; assay type: cell-based; summary of the method: as §1
[9] = molecular target: Katanin p60 ATPase-containing subunit A1 (Homo sapiens) (UniProt O75449); test: Induction of katanin p60 subunit-mediated JNK signaling pathway activation in human NCI-H1975 cells assessed as increase in JNK phosphorylation at T183/Y185 and T221/Y223 residues at 300 nM after 9 hrs by phospho-kinase antibody array method; assay type: cell-based; summary of the method: as §2
[10] = molecular target: Katanin p60 ATPase-containing subunit A1 (Homo sapiens) (UniProt O75449); test: Induction of katanin p60 subunit-mediated microtubule fragmentation in human NCI-H1975 cells assessed as alpha-tubulin level in soluble form at 600 nM after 1 hr by immunoblot analysis (reference value: 37%); assay type: cell-based
[11] = Cytotoxicity against human NCI-H1975 cells harboring EGFR T790M mutant assessed as decrease in cell viability after 72 hrs by MTT assay; assay type: functional, cell-based; settings: NCI-H1975, 72 h
[12] = molecular target: Katanin p60 ATPase-containing subunit A1 (Homo sapiens) (UniProt O75449); test: Binding affinity to katanin p60 subunit in human NCI-H1975 cell lysate using biotin-labeled compound preincubated for 24 hrs followed by streptavidin-conjugated beads addition measured after 2 hrs by immunoblot analysis; assay type: cell-free
Summary of the method: (§3)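 H1975 lysate incubated 24 h with biotinylated probe or with a purine-free linker as control. Bound proteins detected by immunoblot; three independent experiments.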

[13] = molecular target: Katanin p80 WD40 repeat-containing subunit B1 (Homo sapiens) (UniProt Q9BVA0); test: Binding affinity to katanin p80 subunit in human NCI-H1975 cell lysate using biotin-labeled compound preincubated for 24 hrs followed by streptavidin-conjugated beads addition measured after 2 hrs by immunoblot analysis; assay type: cell-free; summary of the method: as §3
Sequence of Katanin p80 WD40 repeat-containing subunit B1 (Homo sapiens) (Q9BVA0 whole entry): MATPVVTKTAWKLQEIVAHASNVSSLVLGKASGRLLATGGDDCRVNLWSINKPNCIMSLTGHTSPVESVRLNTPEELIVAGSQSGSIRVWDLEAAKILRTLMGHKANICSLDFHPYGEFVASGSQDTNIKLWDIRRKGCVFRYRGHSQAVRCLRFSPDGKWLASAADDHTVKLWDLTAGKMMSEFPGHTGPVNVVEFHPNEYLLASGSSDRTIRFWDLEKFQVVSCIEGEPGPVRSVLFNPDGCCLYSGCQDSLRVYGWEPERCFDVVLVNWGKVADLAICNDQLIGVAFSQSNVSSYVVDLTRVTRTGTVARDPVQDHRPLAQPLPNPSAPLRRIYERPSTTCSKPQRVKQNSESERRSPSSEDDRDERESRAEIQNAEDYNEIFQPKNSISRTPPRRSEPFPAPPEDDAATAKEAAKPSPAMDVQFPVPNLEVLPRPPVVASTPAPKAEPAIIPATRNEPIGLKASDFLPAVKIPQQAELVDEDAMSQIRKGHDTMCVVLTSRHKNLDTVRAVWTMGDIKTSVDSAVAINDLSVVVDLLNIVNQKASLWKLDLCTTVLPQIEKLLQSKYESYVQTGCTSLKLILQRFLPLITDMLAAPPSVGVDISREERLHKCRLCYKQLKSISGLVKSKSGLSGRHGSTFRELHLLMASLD

Sequence of Katanin p60 ATPase-containing subunit A1 (Homo sapiens) (O75449 whole entry, the tested form may be a part): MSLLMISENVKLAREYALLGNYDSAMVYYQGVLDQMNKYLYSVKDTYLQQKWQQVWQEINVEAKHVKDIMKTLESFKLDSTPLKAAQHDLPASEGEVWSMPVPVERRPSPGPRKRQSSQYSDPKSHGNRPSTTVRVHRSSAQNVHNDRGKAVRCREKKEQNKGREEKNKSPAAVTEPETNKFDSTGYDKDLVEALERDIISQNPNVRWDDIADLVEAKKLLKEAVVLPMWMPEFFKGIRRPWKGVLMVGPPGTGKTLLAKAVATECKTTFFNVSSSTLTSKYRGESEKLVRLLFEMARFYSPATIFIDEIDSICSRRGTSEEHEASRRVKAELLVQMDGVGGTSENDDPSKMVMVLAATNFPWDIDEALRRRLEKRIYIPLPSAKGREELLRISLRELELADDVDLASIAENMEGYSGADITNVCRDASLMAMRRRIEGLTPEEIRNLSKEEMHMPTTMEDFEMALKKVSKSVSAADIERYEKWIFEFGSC

CCOc1ccc(-c2nc(C(N)=O)c3[nH]c(=O)n(-c4ccccc4OC)c3n2)cc1
Activity [1]: Active
Activity [2]: 32%
Activity [3]: Active
Activity [4]: Active
Activity [5]: Active
Activity [6]: 68%
Activity [7]: 25%
Activity [8]: Active
Activity [9]: Active
Activity [10]: 75%

CCCCOc1ccc(-c2nc(C(N)=O)c3[nH]c(=O)n(-c4ccccc4OC)c3n2)cc1
IC50 [11]: 4.66 µM

COC(=O)c1cccc(-n2c(=O)[nH]c3c(C(N)=O)nc(-c4ccc(-c5ccccc5)cc4)nc32)c1
IC50 [11]: > 20 µM

CCOc1ccc(-c2nc(C(N)=O)c3[nH]c(=O)n(-c4cccc(C(=O)O)c4)c3n2)cc1
IC50 [11]: 7.91 µM

CCOc1ccc(-c2nc(C(N)=O)c3[nH]c(=O)n(-c4cccc(C(=O)NCCCCCNC(=O)CCCC[C@@H]5SC[C@@H]6NC(=O)N[C@@H]65)c4)c3n2)cc1
IC50 [11]: 26.3 µM
Activity [12]: Active
Activity [13]: Active

CCCCCCOc1ccc(-c2nc(C(N)=O)c3[nH]c(=O)n(-c4ccccc4OC)c3n2)cc1
IC50 [11]: > 5 µM

CCOc1ccc(-c2nc(C(N)=O)c3[nH]c(=O)n(-c4cccc(C(=O)NCCCCCNC(=O)OC(C)(C)C)c4)c3n2)cc1
IC50 [11]: > 10 µM

— ChEMBL document CHEMBL3860040, “Purine-Type Compounds Induce Microtubule Fragmentation and Lung Cancer Cell Death through Interaction with Katanin” (J Med Chem, 2016)
